ChEMBL document CHEMBL1141182, “Selective benzopyranone and pyrimido[2,1-a]isoquinolin-4-one inhibitors of DNA-dependent protein kinase: synthesis, structure-activity studies, and radiosensitization of a human tumor cell line in vitro” (J Med Chem, 2005)

What was measured:
[1] = molecular target: T1, Serine-protein kinase ATM (Homo sapiens, UniProt Q13315); experiment: Inhibition of ATM kinase using rabbit polyclonal antisera; No inhibition observed at 100 uM; set-up: species or system Oryctolagus cuniculus; settings: target entry is the homologue from another species
[2] = molecular target: T2, Serine/threonine-protein kinase ATR (Homo sapiens, UniProt Q13535); experiment: Inhibition of ATR kinase using rabbit polyclonal antisera; No inhibition observed at 100 uM; set-up: species or system Oryctolagus cuniculus; settings: target entry is the homologue from another species
[3] = molecular target: DNA-dependent protein kinase catalytic subunit (Homo sapiens, UniProt P78527); experiment: Inhibition of DNA dependent protein kinase isolated from HeLa cells; assay type: cell-free
[4] = molecular target: Phosphatidylinositol 4,5-bisphosphate 3-kinase catalytic subunit alpha isoform (Homo sapiens, UniProt P42336); experiment: Inhibition of Phosphatidylinositol 3-kinase
Summary of the method: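 PI 3-kinase assay run following a prior method, with baculovirus-derived recombinant human p110α and p85α.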

[5] = molecular target: Serine/threonine-protein kinase mTOR (Homo sapiens, UniProt P42345); experiment: Inhibition of mTOR protein isolated from HeLa cells
Summary of the method: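 mTOR immunoprecipitated from HeLa cell cytoplasmic extract. Activity measured following a prior method, with recombinant PHAS-1 as substrate.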

[6] = molecular target: T1, Serine-protein kinase ATM; experiment: Inhibition of ATM kinase using rabbit polyclonal antisera; set-up: species or system Oryctolagus cuniculus; settings: target entry is the homologue from another species
Summary of the method: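 ATM kinase activity assayed following a previously published method, using rabbit polyclonal antisera raised against the COOH-terminal 400 amino acids of ATM.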

[7] = molecular target: T2, Serine/threonine-protein kinase ATR; experiment: Inhibition of ATR kinase using rabbit polyclonal antisera; set-up: species or system Oryctolagus cuniculus; settings: target entry is the homologue from another species
Summary of the method: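 ATR kinase activity measured following earlier published methods, using antisera raised against ATR amino acids 400–480.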

T2 sequence (Q13535 whole entry): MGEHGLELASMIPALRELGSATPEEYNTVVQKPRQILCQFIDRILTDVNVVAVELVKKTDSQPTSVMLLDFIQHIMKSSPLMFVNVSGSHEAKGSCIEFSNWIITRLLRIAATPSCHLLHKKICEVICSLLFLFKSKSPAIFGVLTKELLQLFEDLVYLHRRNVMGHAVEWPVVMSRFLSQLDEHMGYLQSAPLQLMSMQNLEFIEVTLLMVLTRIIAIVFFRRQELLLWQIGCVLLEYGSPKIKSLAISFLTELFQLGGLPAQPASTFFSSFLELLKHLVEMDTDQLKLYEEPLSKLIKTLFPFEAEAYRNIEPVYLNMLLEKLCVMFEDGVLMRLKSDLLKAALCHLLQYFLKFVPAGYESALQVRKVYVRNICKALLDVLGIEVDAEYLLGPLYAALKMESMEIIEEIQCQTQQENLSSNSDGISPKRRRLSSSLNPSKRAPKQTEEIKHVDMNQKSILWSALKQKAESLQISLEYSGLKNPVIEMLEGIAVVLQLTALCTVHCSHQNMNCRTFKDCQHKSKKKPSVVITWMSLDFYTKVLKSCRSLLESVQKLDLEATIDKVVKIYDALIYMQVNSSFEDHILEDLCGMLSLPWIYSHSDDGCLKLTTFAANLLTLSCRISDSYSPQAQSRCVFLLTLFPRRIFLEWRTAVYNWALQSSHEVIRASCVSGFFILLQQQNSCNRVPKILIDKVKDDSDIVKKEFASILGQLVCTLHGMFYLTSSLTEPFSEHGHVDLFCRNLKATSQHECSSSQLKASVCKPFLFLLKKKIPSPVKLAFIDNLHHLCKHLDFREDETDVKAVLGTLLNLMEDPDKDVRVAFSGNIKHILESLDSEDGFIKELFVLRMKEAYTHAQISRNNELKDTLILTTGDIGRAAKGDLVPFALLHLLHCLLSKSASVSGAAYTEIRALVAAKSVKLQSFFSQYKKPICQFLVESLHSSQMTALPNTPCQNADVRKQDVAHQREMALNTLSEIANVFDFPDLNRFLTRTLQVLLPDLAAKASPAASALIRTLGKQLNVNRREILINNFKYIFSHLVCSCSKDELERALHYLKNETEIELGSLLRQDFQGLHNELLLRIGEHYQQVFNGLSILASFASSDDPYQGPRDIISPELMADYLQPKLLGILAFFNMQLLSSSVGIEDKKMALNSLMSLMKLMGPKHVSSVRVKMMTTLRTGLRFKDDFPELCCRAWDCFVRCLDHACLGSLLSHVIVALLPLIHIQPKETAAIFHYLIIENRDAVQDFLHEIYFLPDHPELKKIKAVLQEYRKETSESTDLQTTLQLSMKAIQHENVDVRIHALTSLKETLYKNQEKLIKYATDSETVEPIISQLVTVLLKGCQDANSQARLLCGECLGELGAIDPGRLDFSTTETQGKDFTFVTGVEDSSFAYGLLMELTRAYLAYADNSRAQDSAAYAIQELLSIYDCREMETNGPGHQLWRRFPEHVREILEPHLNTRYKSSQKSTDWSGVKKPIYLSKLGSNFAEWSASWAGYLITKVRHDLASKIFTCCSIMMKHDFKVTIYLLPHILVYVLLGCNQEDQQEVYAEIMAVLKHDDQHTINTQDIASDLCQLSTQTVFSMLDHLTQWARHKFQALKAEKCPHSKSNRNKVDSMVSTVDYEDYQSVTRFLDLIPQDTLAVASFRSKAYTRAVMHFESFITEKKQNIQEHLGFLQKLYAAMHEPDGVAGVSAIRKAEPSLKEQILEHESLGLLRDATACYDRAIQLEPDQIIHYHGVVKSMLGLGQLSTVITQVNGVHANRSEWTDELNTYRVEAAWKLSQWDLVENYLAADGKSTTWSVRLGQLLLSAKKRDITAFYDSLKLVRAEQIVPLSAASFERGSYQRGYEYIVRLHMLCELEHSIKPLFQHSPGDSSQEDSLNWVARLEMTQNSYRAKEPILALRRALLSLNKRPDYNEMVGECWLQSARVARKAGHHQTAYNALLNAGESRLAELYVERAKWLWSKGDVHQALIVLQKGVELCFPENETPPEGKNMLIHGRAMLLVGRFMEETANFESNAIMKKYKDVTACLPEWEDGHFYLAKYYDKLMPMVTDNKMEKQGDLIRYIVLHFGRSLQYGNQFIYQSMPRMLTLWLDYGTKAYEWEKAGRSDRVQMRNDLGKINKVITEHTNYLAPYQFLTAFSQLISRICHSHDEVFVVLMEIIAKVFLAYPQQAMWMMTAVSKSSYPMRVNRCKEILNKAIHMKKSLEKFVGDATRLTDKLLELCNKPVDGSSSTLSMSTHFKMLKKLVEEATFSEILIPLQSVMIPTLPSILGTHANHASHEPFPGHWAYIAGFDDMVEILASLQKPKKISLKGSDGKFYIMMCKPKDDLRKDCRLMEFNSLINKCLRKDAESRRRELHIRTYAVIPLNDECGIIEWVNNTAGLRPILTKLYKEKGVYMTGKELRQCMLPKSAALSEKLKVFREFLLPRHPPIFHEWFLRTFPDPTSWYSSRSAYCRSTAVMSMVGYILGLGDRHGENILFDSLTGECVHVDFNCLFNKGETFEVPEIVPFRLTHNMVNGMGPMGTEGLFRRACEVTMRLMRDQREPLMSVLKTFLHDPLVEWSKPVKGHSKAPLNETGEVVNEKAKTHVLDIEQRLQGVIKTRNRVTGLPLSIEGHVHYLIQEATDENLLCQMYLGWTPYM
Chain of Phosphatidylinositol 4,5-bisphosphate 3-kinase catalytic subunit alpha isoform (P42336 whole entry, canonical isoform): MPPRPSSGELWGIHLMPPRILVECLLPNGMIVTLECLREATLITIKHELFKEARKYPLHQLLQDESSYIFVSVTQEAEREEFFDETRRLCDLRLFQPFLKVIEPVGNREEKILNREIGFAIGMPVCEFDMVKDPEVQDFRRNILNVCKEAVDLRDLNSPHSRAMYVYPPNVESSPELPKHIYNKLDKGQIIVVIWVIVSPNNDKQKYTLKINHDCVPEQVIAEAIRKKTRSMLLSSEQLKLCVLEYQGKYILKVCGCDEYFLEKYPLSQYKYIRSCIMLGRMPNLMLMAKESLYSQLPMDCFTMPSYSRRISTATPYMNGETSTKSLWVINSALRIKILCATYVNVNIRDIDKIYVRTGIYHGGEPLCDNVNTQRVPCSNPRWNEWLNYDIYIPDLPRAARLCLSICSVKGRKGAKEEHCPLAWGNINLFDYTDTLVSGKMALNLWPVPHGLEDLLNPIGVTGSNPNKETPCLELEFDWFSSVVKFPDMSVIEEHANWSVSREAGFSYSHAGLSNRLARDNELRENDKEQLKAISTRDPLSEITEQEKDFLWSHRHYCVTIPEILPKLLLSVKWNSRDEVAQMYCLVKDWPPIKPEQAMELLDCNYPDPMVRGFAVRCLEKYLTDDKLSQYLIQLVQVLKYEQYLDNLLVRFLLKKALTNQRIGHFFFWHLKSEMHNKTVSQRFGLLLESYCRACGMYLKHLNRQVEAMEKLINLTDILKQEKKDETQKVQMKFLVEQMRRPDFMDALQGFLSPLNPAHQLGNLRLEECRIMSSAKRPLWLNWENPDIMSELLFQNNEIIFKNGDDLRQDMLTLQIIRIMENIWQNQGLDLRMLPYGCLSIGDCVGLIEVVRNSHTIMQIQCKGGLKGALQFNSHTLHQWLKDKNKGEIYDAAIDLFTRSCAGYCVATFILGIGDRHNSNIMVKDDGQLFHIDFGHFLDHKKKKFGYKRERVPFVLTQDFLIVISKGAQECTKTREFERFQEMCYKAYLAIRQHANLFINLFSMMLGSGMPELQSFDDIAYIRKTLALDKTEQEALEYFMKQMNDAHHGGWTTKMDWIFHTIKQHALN

SMILES | IC50 [3] [µM] | also measured
O=c1cc(N2CCOCC2)oc2c1ccc1ccccc12 |  | IC50 [1]: > 100 µM; IC50 [2]: > 100 µM
O=c1cc(-c2ccccc2Cl)oc2c1ccc1ccccc12 | > 10 | 
COc1ccc2c(=O)cc(N3CCOCC3)oc2c1 | 0.95 | 
COc1ccc2oc(=O)cc(N3CCOCC3)c2c1 | 1.75 | 
Nc1cccc(-c2cc(=O)c3ccc4ccccc4c3o2)c1 | > 10 | 
CC(C)(C)c1ccc(-c2cc(=O)c3ccc4ccccc4c3o2)cc1 | > 10 | 
O=c1cc(N2CCOCC2)oc2cc3ccccc3cc12 | 0.39 | 
O=c1cc(N2CCC(O)C2)oc2c1ccc1ccccc12 (stereo not given) | 9.27 | 
O=c1cc(N2CCSCC2)oc2c(-c3ccccc3)cccc12 | 1.61 | IC50 [4]: > 100 µM
C#CCCN(C)c1cc(=O)n2ccc3ccccc3c2n1 | > 10 | 
O=c1cc(N2CCCCC2)oc2c(-c3ccccc3)cccc12 | 4.67 | IC50 [4]: > 100 µM
O=c1cc(N2CCCCC2)c2ccccc2o1 | 8.81 | 
CC1(C)CN(c2cc(=O)n3ccc4ccccc4c3n2)CCO1 | 6.71 | 
S=c1cc(N2CCOCC2)oc2c1ccc1ccccc12 | 0.26 | 
CC1(C)CN(c2cc(=O)c3ccc4ccccc4c3o2)CCO1 | 3.52 | 
COc1cccc2c(N3CCOCC3)cc(=O)oc12 | 10.9 | 
C[C@@H]1CN(c2cc(=O)n3ccc4ccccc4c3n2)C[C@H](C)O1 | 3.25 | 
O=c1cc(-c2cccc([N+](=O)[O-])c2)oc2c1ccc1ccccc12 | > 10 | 
O=c1cc(NCCO)nc2c3ccccc3ccn12 | > 10 | 
COc1ccc2c(N3CCOCC3)cc(=O)oc2c1 | 11.3 | 
O=c1cc(N2CCOCC2)c2cc3ccccc3cc2o1 | 3.24 | 
O=c1cc(N2CCOc3ccccc32)oc2c1ccc1ccccc12 | > 10 | 
O=c1cc(-c2cccnc2)oc2c1ccc1ccccc12 | 1.92 | 
O=c1cc(-c2ccncc2)oc2c1ccc1ccccc12 | > 10 | 
O=c1cc(NCC(O)CO)nc2c3ccccc3ccn12 (stereo not given) | 8.46 | 
CC(O)CNc1cc(=O)n2ccc3ccccc3c2n1 (stereo not given) | > 10 | 
O=c1cc(N2CCOCC2)c2c(ccc3ccccc32)o1 | 1.9 | 

SMILES | IC50 [3] [µM] | also measured
O=c1cc(NCC2CCCO2)nc2c3ccccc3ccn12 (stereo not given) | > 10 | 
CN(CCO)c1cc(=O)n2ccc3ccccc3c2n1 | > 10 | 
O=c1cc(N(CCO)Cc2ccccc2)nc2c3ccccc3ccn12 | > 10 | 
O=c1cc(N2CCNCC2)oc2c1ccc1ccccc12 | > 10 | 
O=c1cc(N2CCCC2)nc2c3ccccc3ccn12 | 6.68 | 
O=c1cc(N2CCOCC2)nc2ccccn12 | 2 | 
O=c1cc(NCCOc2ccccc2Br)oc2c1ccc1ccccc12 | > 10 | 
O=c1cc(N2CCOCC2)oc2c3c(ccc12)CCCC3 | 0.36 | 
O=c1cc(N2CCSCC2)nc2c3ccccc3ccn12 | 1.69 | 
O=c1cc(N2CCOCC2)nc2c3ccccc3ccn12 | 0.28 | IC50 [4]: > 100 µM; IC50 [5]: 5.3 µM; IC50 [1]: > 100 µM; IC50 [2]: > 100 µM
Nc1ccc(-c2cc(=O)c3ccc4ccccc4c3o2)cc1 | 7.7 | 
CN1CCN(c2cc(=O)n3ccc4ccccc4c3n2)CC1 | > 10 | 
CC1CN(c2cc(=O)c3ccc4ccccc4c3o2)CC(C)O1 (stereo not given) | 4.14 | 
CC1CCC(C)N(c2cc(=O)n3ccc4ccccc4c3n2)C1 (stereo not given) | > 10 | 
O=c1cc(N2CCOCC2)c2cc(Cl)ccc2o1 | 3.27 | 
Cc1cccc2c(=O)cc(N3CCOCC3)oc12 | 1.65 | 
O=c1cc(N2CCSCC2)c2cc3ccccc3cc2o1 | 5.15 | 
CCC1CN(c2cc(=O)n3ccc4ccccc4c3n2)CCO1 (stereo not given) | > 10 | 
O=c1cc(N2CCOC(CO)C2)nc2c3ccccc3ccn12 (stereo not given) | > 10 | 
O=c1cc(N2CCCC2)oc2c1ccc1ccccc12 | 6.17 | 
COc1cccc2oc(=O)cc(N3CCOCC3)c12 | > 10 | 
O=c1cc(-c2ccc([N+](=O)[O-])cc2)oc2c1ccc1ccccc12 | > 10 | 
OCCOCC/N=c1\cc(O)c2ccc3ccccc3c2o1 | > 10 | 
O=c1cc(N2CC[C@@H](O)C2)nc2c3ccccc3ccn12 | 6.49 | 
O=c1cc(N(CCO)CCO)nc2c3ccccc3ccn12 | > 10 | 
CN(CC(O)c1ccccc1)c1cc(=O)n2ccc3ccccc3c2n1 (stereo not given) | 10.5 | 
O=c1cc(N2CCC[C@H](CO)C2)oc2c1ccc1ccccc12 | > 10 | 

SMILES | IC50 [3] [µM] | also measured
O=c1cc(-c2ccc(F)cc2)oc2c1ccc1ccccc12 | > 10 | 
O=c1cc(N2CCSCC2)oc2c1ccc1ccccc12 | 1.38 | 
O=c1cc(N2CC=CC2)nc2c3ccccc3ccn12 | 2.81 | 
Cc1ccc2oc(=O)cc(N3CCOCC3)c2c1 | 5.35 | 
O=c1cc(-c2ccccc2F)oc2c1ccc1ccccc12 | 8.59 | 
O=c1cc(N2CCCOCC2)oc2c1ccc1ccccc12 | 2.01 | 
O=c1cc(N2CCOCC2)c2ccccc2o1 | 4.82 | 
O=c1cc(N2CCCCC2)oc2c1ccc1ccccc12 | 3.81 | 
O=c1cc(-c2cccc(Cl)c2)oc2c1ccc1ccccc12 | > 10 | 
O=c1cc(N2CCOCC2)oc2ccc(-c3ccccc3)cc12 | 2.24 | 
Cc1cccc2c(N3CCOCC3)cc(=O)oc12 | 8.05 | 
Nc1ccccc1-c1cc(=O)c2ccc3ccccc3c2o1 | > 10 | 
O=c1cc(NCC(O)c2cccc(O)c2)nc2c3ccccc3ccn12 (stereo not given) | > 10 | 
O=c1cc(-c2ccc(Cl)cc2)oc2c1ccc1ccccc12 | > 10 | 
O=c1cc(NCC2CCCO2)oc2c1ccc1ccccc12 (stereo not given) | > 10 | 
O=c1cc(-c2ccccc2[N+](=O)[O-])oc2c1ccc1ccccc12 | > 10 | 
O=c1cc(N2CC[S+]([O-])CC2)oc2c(-c3ccccc3)cccc12 | 5.71 | 
CC1CN(c2cc(=O)c3ccc4ccccc4c3o2)CCO1 (stereo not given) |  | IC50 [4]: 2.4 µM; IC50 [5]: 4.8 µM; IC50 [1]: > 100 µM; IC50 [2]: > 100 µM
O=c1cc(N2C[C@H]3C[C@@H]2CO3)oc2c1ccc1ccccc12 | 3.19 | 
O=c1cc(-c2cccc(F)c2)oc2c1ccc1ccccc12 | 5.71 | 
CN1CCN(c2cc(=O)c3ccc4ccccc4c3o2)CC1 | > 10 | 
COc1cccc2c(=O)cc(N3CCOCC3)oc12 | 1.2 | 
O=c1cc(-c2ccccc2)oc2c1ccc1ccccc12 [ALPHA-NAPHTHOFLAVONE] | 4.98 | 
O=c1cc(-c2ccccc2)oc2ccccc12 [FLAVONE] | > 10 | 
O=c1cc(N2CCOCC2)oc2c(-c3ccccc3)cccc12 [LY-294002] |  | IC50 [6]: > 100 µM; IC50 [7]: > 100 µM
